Screens (PubChem BioAssay)
Rows were chosen to be rich in hits. Some 4.1% of all compounds tested hit in one or more screens of this group.
FLuc act counter = affects firefly luciferase, flagging false hits in luciferase stimulation screens; P08659; ATPlite luciferase biochemical, luminescence, 10 min; 0 = ATP-free wells, 1 = DMSO control; activation factor at 10 µM; 200,000 tested, under 10 active; AID 1027;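 active = luciferase activation factor, scaled between plate controls, of at least 2 with compound at 10 µM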
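Assay system: Luciferase/luciferin detection reagent, cell-free biochemical luciferase assay / Read-out: luciferase activation / Benchmarks: No-ATP low control, compound-free enzyme-plus-ATP high control / Medium: PBS buffer for ATP / Detection: luminescence measurement of luciferase light output / Schedule: 10 min at ambient temperature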
NF-kB expr up = compounds increasing NF-kB expression in human neuronal cells. NF-kB reporter expression; stronger effect = higher value. fold change at 12.5 µM. 1.6% of 190,000 active. AID 1239; in the data active = fold change above about 3.3
APP 5'UTR act = activates APP 5'UTR luciferase reporter. SH-SY5Y APP 5'UTR luciferase reporter, luminescence; zero percent = DMSO vehicle wells. activation, % at 2 µM. 1% of 190,000 active. AID 1276;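 active = activation above a set limit, based on mean plus 3 SD of controls, cut at about 140% in these data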
STAT1 act = activators of IFN-gamma induced STAT1 signaling | 2.6% of 200,000 active | activation (% of control), % at 5.5 µM | NIH 3T3 STAT1-luciferase reporter, luminescence; 100% = IFN-gamma alone, no compound | AID 932;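 active = activation above the screen-wide mean activation plus 3 SD, cut at about 130% in these data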;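 also: raw ratio to IFN-gamma control signal so 100% means no change and 0% no light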
FLuc inh counter = inhibits firefly luciferase, flagging false hits in luciferase inhibition screens. 1.5% of 200,000 active. inhibition, % at 10 µM. ATPLite firefly luciferase biochemical luminescence, 10 min. AID 1006. P08659;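 active = inhibition above about 50% when tested at 10 µM, limit read from the data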
An asterisk follows results filed as active.

SMILES	FLuc act counter	NF-kB expr up	APP 5'UTR act	STAT1 act	FLuc inh counter
Cc1ccc(NC(=O)CCCN2C(=S)NC(C)(C)CC2C)cc1 (stereo not drawn)	1	0.97	23	98	-4
O=S(=O)(c1cccc(-c2n[nH]c(=S)n2C2CCCC2)c1)N1CCOCC1	0.9	1	23	97	6
CC(C)Oc1ccc(CNC(=S)N/N=C/c2cccnc2)cc1	1	1.3	21	99	-4
Oc1c(C=NCc2ccncc2)sc2ccccc12	0.9	1.1	57	101	6
COC(=O)c1sc(NC(=S)NC(=O)c2ccccc2Cl)nc1C	0.3	1.3	30	121	67*
Cc1ccc(C(=O)Nc2ccc3nccnc3c2)cc1	0.1	8.4*	145*	93	89*
CC(C)CCNC(=O)c1cccc(C(=O)NCCC(C)C)c1	1.1	0.98	9	96	-10
COc1cccc(C(=O)N2CCN=C2SC)c1	1.1	1	17	92	-6
Cc1nc2ccccn2c1-c1csc(Nc2cccc(O)c2)n1	1	1.3	-89	87	0
NC(=O)CSc1nc(N)c2c3c(sc2n1)CCCCC3	0.8	1.4	11	109	24
CCN(C(=O)c1cc2ccccc2oc1=O)c1cccc(C)c1	1	1.2	6	101	3
Cc1cc(C)cc(-n2c(C)cc(C(=O)CSc3nnnn3C)c2C)c1	1.1	1.2	-2	100	-5
c1ccc2c(-c3nc(-c4ccncc4)no3)cccc2c1	1	2.2	36	129*	-4
O=C(NCCCN1CCOCC1)c1cc(-c2ccc(O)cc2)on1	1	1.9	18	98	-2
Cc1cccc(NC(=O)c2ccc(N3CCCCC3)c([N+](=O)[O-])c2)n1	0.6	5.2*	159*	144*	37
CC(C)(C)c1ccc(-c2nnc(N)s2)cc1	0.1	4.9*	146*	132*	87*
O=C(CN1CCCN(S(=O)(=O)c2ccc(Br)cc2)CC1)Nc1ccc2c(c1)OCO2	1.1	0.7	7	94	-6
CCN1C(=O)C(CC(=O)Nc2c(C)cccc2C)Nc2cc(S(=O)(=O)N(C)C)ccc21 (stereo not drawn)	1	1	-19	97	-3
COC(=O)c1cc(-c2ccc(OC)c(OC)c2)n[nH]1	1	0.81	-13	99	-3
Cc1ccnc(NC(=O)COc2ccccc2[N+](=O)[O-])c1	0.2	1.1	150*	108	81*
COc1ccc2oc3ccc(OC)cc3c(=O)c2c1	0.6	3.1	67	144*	42
Cc1cccnc1NC(=O)Nc1cccc(C(F)(F)F)c1	1	1	-1	98	-5
Cc1c(C(=O)Nc2nc3ccccc3[nH]2)oc2ccccc12	0.5	8.1*	182*	162*	53*
COc1ccc(N/C=C2/CCCCC2=O)cc1	0.8	0.91	5	119	16
CCOC(=O)/C(=C\c1ccccc1)C(=O)c1cc(C(C)=O)c(Nc2ccccc2)s1	1.1	9.7*	-11	79	-6
SMILES	FLuc act counter	NF-kB expr up	APP 5'UTR act	STAT1 act	FLuc inh counter
COc1ccc(/C=N/Nc2nc3ccccc3s2)cc1O	0.2	4.6*	136*	121	83*
Oc1ccccc1N=Cc1sc2ccccc2c1Cl	0.9	2.6	7	90	7
CC(=O)c1ccc(Nc2nc(=O)c3cccnc3s2)cc1	1	3.9*	-4	136*	2
Cc1ccc(C(=O)N2c3ccccc3CC2C)o1 (stereo not drawn)	0.5	1.1	134	148*	46
CCN(CC)c1ccc(/C=N/N2CCOCC2)cc1	0.5	3.2	48	139*	52*
CCOC(=O)C1=C(c2ccccc2)O/C(=C(/C#N)C(F)(F)F)S1	1.1	8.6*	-17	79	-9
Cc1ccc(NC(=O)N2CCc3ccccc32)cc1	0.1	8.1*	170*	90	90*
Cc1ccccc1NC(=O)c1cnc2ccccn2c1=O	0.2	1.8	104	85	82*
Cc1ccc(NC2=Nc3ccccc3CS2)cc1	0.3	5.6*	184*	100	69*
Cc1cccc(Cc2nnc(CCC(=O)N(CC3CC3)CC3CCCO3)o2)c1 (stereo not drawn)	1	2.4	50	136*	-3
O=c1[nH]c2ccccc2nc1/C=C(\O)C1CC1	1	1.6	2	98	0
NC(N)=N/N=C/c1cccc(Cl)c1Cl	1	1.1	3	95	0
